pKd: −log10 of the molar value.
Assays:
[1] = biological target: Von Hippel-Lindau disease tumor suppressor/Elongin B/Elongin C (Homo sapiens, UniProt P40337); assay: (§1) Binding affinity to N-terminal His6 tagged VHL (54 to 213 residues)/ELoC (17 to 112 residues)/EloB (1 to 120 residues) (unknown origin) complex expressed in Escherichia coli BL21(DE3) assessed as dissociation constant by ITC method
[2] = biological target: Von Hippel-Lindau disease tumor suppressor/Elongin B/Elongin C (Homo sapiens) (UniProt P40337+Q15370+Q15369); assay: as §1, with “change in melting temperature at 1 mM” for “dissociation constant”, “Sypro orange dye based differential scanning fluorimetric analysis” for “ITC method”
How it was run: (§2)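 Thermal shift screen with each fragment tested as a singleton. Unfolding temperature is followed with a fluorescent dye that binds preferentially to unfolded protein. For line 1 the target is VCB alone. For line 3 it is VCB preincubated with HIF-1α peptide (VCBH), which separates binders of the HIF site from binders elsewhere in the complex.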

[3] = biological target: T1, von Hippel-Lindau disease tumor suppressor/Elongin-C/Elongin-B/HIF1A (Homo sapiens) (UniProt Q16665+P40337+Q15370+Q15369); assay: Binding affinity to N-terminal His6 tagged VHL (54 to 213 residues)/ELoC (17 to 112 residues)/EloB (1 to 120 residues)/HIF-1alpha (unknown origin) complex expressed in Escherichia coli BL21(DE3) assessed as change in melting temperature at 1 mM by Sypro orange dye based differential scanning fluorimetric analysis; how it was run: as §2
[4] = biological target: T1, von Hippel-Lindau disease tumor suppressor/Elongin-C/Elongin-B/HIF1A (Homo sapiens); assay: Binding affinity to N-terminal His6 tagged VHL (54 to 213 residues)/ELoC (17 to 112 residues)/EloB (1 to 120 residues)/HIF-1alpha (unknown origin) complex expressed in Escherichia coli BL21(DE3) assessed as change in melting temperature at 1 mM in presence of DEALA-Hyp-YIPMDDDFQLRSF by differential scanning fluorimetry

SMILES | pKd [1] | ΔTm [2] [°C] | ΔTm [3] [°C] | ΔTm [4] [°C]
OCc1ccc(-n2cccc2)cc1 | 2.30 | > 0.5 | > 0.5 | –
COC(=O)c1cc2occc2[nH]1 | – | > 0.5 | > 0.5 | 0.7
O=C1CCSc2ccc(Cl)cc21 | 2.17 | > 0.5 | > 0.5 | 1.2
